Results from ChEMBL document CHEMBL4340532, “Design, synthesis, and biological evaluation of novel 2'-deoxy-2'-fluoro-2'-C-methyl 8-azanebularine derivatives as potent anti-HBV agents” (Bioorg Med Chem Lett, 2019).

Assays:
Hepatitis B virus [1] = assay: Antiviral activity against Hepatitis B virus infected in human HepG2.2.15 cells assessed as inhibition of HBeAg secretion at 20 uM supplemented with fresh medium containing compound every 3 days for 6 days and measured on day 9 by ELISA relative to control; assay type: functional
Outline: (§1)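 HepG2.2.15 cells were exposed to compound for up to 9 days. The initial screen used 20 µM for 9 days, with lamivudine (20 µM) as positive control. Follow-up used 10, 20 or 40 µM sampled at days 3, 6 and 9. HBsAg and HBeAg were quantified in culture supernatant by ELISA and compared with a no-drug control. Results are mean ± SD of three experiments.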

Hepatitis B virus [2] = assay: Antiviral activity against Hepatitis B virus infected in human HepG2.2.15 cells assessed as inhibition of HBsAg secretion at 20 uM supplemented with fresh medium containing compound every 3 days for 6 days and measured on day 9 by ELISA relative to control; assay type: functional; outline: as §1
Hepatitis B virus [3] = assay: Antiviral activity against Hepatitis B virus infected in human HepG2.2.15 cells assessed as inhibition of intracellular HBV DNA replication at 20 uM measured on day 3 by FQ-PCR analysis relative to control; assay type: functional; conditions: HepG2.2.15, 72 h
Outline: (§2)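 HepG2.2.15 cultures were treated at 10, 20 or 40 µM for 3, 6 and 9 days. Both intracellular and extracellular HBV DNA levels were then determined and compared with untreated cells.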

Hepatitis B virus [4] = assay: (§3) Antiviral activity against Hepatitis B virus infected in human HepG2.2.15 cells assessed as inhibition of intracellular HBV DNA replication at 20 uM supplemented with fresh medium containing compound every 3 days for 6 days measured post-last dose by FQ-PCR analysis relative to control; assay type: functional; outline: as §2
Hepatitis B virus [5] = assay: (§4) Antiviral activity against Hepatitis B virus infected in human HepG2.2.15 cells assessed as inhibition of intracellular HBV DNA replication at 20 uM supplemented with fresh medium containing compound every 3 days for 9 days measured post-last dose by FQ-PCR analysis relative to control; assay type: functional; outline: as §2
Hepatitis B virus [6] = assay: Antiviral activity against Hepatitis B virus infected in human HepG2.2.15 cells assessed as inhibition of extracellular HBV DNA replication at 20 uM measured on day 3 by FQ-PCR analysis relative to control; assay type: functional; conditions: HepG2.2.15, 72 h; outline: as §2
Hepatitis B virus [7] = assay: (§5) Antiviral activity against Hepatitis B virus infected in human HepG2.2.15 cells assessed as inhibition of extracellular HBV DNA replication at 20 uM supplemented with fresh medium containing compound every 3 days for 6 days measured post-last dose by FQ-PCR analysis relative to control; assay type: functional; outline: as §2
Hepatitis B virus [8] = assay: (§6) Antiviral activity against Hepatitis B virus infected in human HepG2.2.15 cells assessed as inhibition of extracellular HBV DNA replication at 20 uM supplemented with fresh medium containing compound every 3 days for 9 days measured post-last dose by FQ-PCR analysis relative to control; assay type: functional; outline: as §2
Hepatitis B virus [9] = assay: Antiviral activity against lamivudine-resistant Hepatitis B virus harboring L180M/M204V mutant infected in human HepG2.2.15 cells assessed as inhibition of intracellular HBV DNA replication at 20 uM measured on day 3 by FQ-PCR analysis relative to control; assay type: functional; conditions: HepG2.2.15, 72 h
Outline: (§7)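 Lamivudine-resistant cell line transfected with the L180M/M204V mutant, exposed to 10, 20 or 40 µM for 3, 6 or 9 days. Intracellular and extracellular HBV DNA levels measured.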

Hepatitis B virus [10] = assay: as §3, with “against lamivudine-resistant” for “against”, “virus harboring L180M/M204V mutant” for “virus”; assay type: functional; outline: as §7
Hepatitis B virus [11] = assay: as §4, with “against lamivudine-resistant” for “against”, “virus harboring L180M/M204V mutant” for “virus”; assay type: functional; outline: as §7
Hepatitis B virus [12] = assay: Antiviral activity against lamivudine-resistant Hepatitis B virus harboring L180M/M204V mutant infected in human HepG2.2.15 cells assessed as inhibition of extracellular HBV DNA replication at 20 uM measured on day 3 by FQ-PCR analysis relative to control; assay type: functional; conditions: HepG2.2.15, 72 h; outline: as §7
Hepatitis B virus [13] = assay: as §5, with “against lamivudine-resistant” for “against”, “virus harboring L180M/M204V mutant” for “virus”; assay type: functional; outline: as §7
Hepatitis B virus [14] = assay: as §6, with “against lamivudine-resistant” for “against”, “virus harboring L180M/M204V mutant” for “virus”; assay type: functional; outline: as §7
[15] = Cytotoxicity against human HepG2 cells supplemented with fresh medium containing compound every 3 days for 9 days measured post-last dose by MTT assay; assay type: cell-based
Outline: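 HepG2 cells were exposed to compound for 3 or 9 days and viability was read by MTT assay. CC50 is the concentration causing 50% cytotoxicity. Results are mean ± SD of three experiments.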

SMILES	inhibition (INH) (Hepatitis B virus [1]) [%]	inhibition (INH) (Hepatitis B virus [2]) [%]	inhibition at 20 µM (Hepatitis B virus [3]) [%]	inhibition (INH) (Hepatitis B virus [4]) [%]	inhibition (INH) (Hepatitis B virus [5]) [%]	inhibition at 20 µM (Hepatitis B virus [6]) [%]	inhibition (INH) (Hepatitis B virus [7]) [%]	inhibition (INH) (Hepatitis B virus [8]) [%]	inhibition at 20 µM (Hepatitis B virus [9]) [%]	inhibition (INH) (Hepatitis B virus [10]) [%]	inhibition (INH) (Hepatitis B virus [11]) [%]	inhibition at 20 µM (Hepatitis B virus [12]) [%]	inhibition (INH) (Hepatitis B virus [13]) [%]	inhibition (INH) (Hepatitis B virus [14]) [%]	CC50 at 216 h [15] [µM]
Nc1ccn([C@@H]2CS[C@H](CO)O2)c(=O)n1 [LAMIVUDINE]	39.6	42.4	47.4	69.7	77.9	32.7	54.1	78.6	6.3	7.9	11.2	4.1	8.4	19.3	
C[C@@]1(F)[C@H](O)[C@@H](CO)O[C@H]1n1nnc2c(Nc3ccccc3)ncnc21	17.7	14.8													501
CCCCNc1ncnc2c1nnn2[C@@H]1O[C@H](CO)[C@@H](O)[C@@]1(C)F	11.6	17													> 600
